Test results taken from ChEMBL document CHEMBL4706642, “Discovery of a Potent Dual Inhibitor of Acetylcholinesterase and Butyrylcholinesterase with Antioxidant Activity that Alleviates Alzheimer-like Pathology in Old APP/PS1 Mice” (J Med Chem, 2021).
Activity calls are given as the source filed them. The rule behind the calls is not given here.

Key:
[1] = target: T1, Acetylcholinesterase (Homo sapiens, UniProt P22303); test: Mixed-type inhibition of recombinant human AChE using varying concentration of acetylthiocholine iodide as substrate at 0.17 to 1.36 nM by Lineweaver-burk plot analysis
How it was run: (§1)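 Kinetics on human recombinant AChE with acetylthiocholine at 0.113–0.566 mM and inhibitor at 0.17–1.36 nM. Lineweaver–Burk plots were fitted by weighted least squares. Ki was taken as the negative x-intercept of a replot of slopes vs [I]. K'i came from a plot of apparent 1/vmax vs [I]. Two independent experiments, each in triplicate.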

[2] = target: Acetylcholinesterase (Electrophorus electricus, UniProt O42275); test: Displacement of propidium iodide from PAS-region of electric eel AChE assessed as dissociation constant by spectrofluorimetric analysis
How it was run: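 Back-titration fluorescence assay using electric eel AChE (type VI-S). Inhibitor was added in successive aliquots from a MeOH stock. Emission was read at 602 nm with excitation at 535 nm, after subtracting blanks. […] Three independent experiments.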

[3] = target: T1, Acetylcholinesterase; test: Mixed-type inhibition of recombinant human AChE assessed as dissociation constant for protein-substrate-compound complex using acetylthiocholine iodide as substrate by Cornish-Bowden plot analysis; how it was run: as §1
[4] = tested on: Mus musculus; test: Cognitive enhancing effect in 11 months old APP/PS1 double mutant-transgenic mouse model assessed as increase in preference index for object at 2 mg/kg, ip administered thrice a week for 4 weeks by novel object recognition test; format: functional, organism-based
How it was run: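 Male APP/PS1 mice received 2 mg/kg i.p. in saline (or vehicle), three times per week for 4 weeks. Preference index = time exploring the relocated or novel object divided by total time exploring both objects. Mean ± SEM, n = 7 per group; one-way ANOVA with Bonferroni post hoc.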

[5] = tested on: Mus musculus; test: Antialzheimer activity in 11 months old APP/PS1 double mutant-transgenic mouse model assessed as ratio of amyloid beta42 to amyloid beta40 levels in hippocampus at 2 mg/kg, ip administered thrice a week for 4 weeks by ELISA (reference value: 7.99 +/- 0.60); format: functional
[6] = target: T1, Acetylcholinesterase; test: Inhibition of recombinant human AChE using acetylthiocholineiodide as substrate preincubated for 20 mins followed by substrate addition by Ellman's method relative to parent compound
[7] = target: Cholinesterase (Homo sapiens, UniProt P06276); test: Inhibition of human serum BChE using butyrylthiocholineiodide as substrate preincubated for 20 mins followed by substrate addition by Ellman's method relative to parent compound; format: cell-free
Chain of Cholinesterase (P06276 whole entry): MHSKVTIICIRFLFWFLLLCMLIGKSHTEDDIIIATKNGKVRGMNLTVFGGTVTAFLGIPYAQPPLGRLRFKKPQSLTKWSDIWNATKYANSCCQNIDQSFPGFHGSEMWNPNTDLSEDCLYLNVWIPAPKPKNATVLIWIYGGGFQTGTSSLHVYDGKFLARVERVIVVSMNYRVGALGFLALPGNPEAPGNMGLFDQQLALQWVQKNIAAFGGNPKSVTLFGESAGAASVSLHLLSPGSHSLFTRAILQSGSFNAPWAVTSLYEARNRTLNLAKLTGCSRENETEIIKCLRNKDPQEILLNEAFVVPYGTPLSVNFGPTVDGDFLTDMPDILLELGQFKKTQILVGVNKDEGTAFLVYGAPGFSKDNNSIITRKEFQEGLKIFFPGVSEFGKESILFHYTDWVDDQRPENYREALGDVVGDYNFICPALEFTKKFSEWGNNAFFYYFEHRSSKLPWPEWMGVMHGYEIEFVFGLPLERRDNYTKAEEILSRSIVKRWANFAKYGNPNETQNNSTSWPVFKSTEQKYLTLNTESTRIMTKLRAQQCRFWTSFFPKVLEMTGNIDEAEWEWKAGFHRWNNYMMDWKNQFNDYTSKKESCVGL

T1 sequence (P22303 whole entry): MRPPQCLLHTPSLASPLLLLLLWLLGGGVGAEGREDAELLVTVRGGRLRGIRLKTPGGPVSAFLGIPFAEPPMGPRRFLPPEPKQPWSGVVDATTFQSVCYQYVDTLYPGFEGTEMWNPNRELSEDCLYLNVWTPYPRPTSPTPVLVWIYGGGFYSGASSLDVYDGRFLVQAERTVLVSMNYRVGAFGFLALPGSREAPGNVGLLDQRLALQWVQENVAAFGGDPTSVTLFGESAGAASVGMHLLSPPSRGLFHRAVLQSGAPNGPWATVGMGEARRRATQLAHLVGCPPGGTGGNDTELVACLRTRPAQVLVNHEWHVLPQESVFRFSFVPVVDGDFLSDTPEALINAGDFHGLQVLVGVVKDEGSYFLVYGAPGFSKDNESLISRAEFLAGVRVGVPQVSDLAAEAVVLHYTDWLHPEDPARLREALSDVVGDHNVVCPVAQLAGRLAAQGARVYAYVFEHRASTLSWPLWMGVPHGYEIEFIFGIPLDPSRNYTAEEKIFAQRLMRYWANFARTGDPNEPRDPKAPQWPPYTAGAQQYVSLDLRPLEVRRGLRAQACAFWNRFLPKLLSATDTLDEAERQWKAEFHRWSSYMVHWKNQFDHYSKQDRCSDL
Chain of Acetylcholinesterase (Electrophorus electricus, UniProt O42275) (O42275 whole entry): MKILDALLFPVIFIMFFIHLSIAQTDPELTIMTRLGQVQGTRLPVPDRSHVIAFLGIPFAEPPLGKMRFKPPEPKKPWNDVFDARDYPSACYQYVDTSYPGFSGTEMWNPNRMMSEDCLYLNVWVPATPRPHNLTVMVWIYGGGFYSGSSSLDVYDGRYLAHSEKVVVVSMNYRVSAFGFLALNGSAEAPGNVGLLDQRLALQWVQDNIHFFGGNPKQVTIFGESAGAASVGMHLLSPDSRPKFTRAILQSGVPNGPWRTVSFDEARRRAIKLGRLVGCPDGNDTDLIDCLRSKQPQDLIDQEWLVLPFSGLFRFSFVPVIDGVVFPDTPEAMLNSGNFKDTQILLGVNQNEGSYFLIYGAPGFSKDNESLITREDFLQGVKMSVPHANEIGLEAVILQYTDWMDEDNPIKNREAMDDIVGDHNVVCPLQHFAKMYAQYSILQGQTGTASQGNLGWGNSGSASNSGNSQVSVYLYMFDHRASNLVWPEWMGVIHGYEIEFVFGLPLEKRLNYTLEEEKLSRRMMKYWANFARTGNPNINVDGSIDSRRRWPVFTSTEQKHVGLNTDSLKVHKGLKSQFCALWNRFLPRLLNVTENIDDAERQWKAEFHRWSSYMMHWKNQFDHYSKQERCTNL

| Structure (SMILES) | Kd [1] [nM] | inhibition ([1]; dose 0.17-1.36 nM) | Kd [2] [nM] | Ki [3] [nM] | Activity [4] | Ratio [5] | fold change (FC) [6] | fold change (FC) [7] |
| --- | --- | --- | --- | --- | --- | --- | --- | --- |
| COc1cc(CNC(=O)CCCCCCNc2c3c(nc4cc(Cl)ccc24)CC2C=C(C)CC3C2)ccc1O (stereo not drawn) | 0.94 | Active | 3.59 | 0.94 |  |  |  |  |
| COc1cc(CNC(=O)Cc2cn(CCCCC3=CC4Cc5nc6cc(Cl)ccc6c(N)c5C(C3)C4)nn2)ccc1O (stereo not drawn) |  |  |  |  | Active | 3.42 | 25 | 25 |
